Published values pooled from the literature.
Target: Glycogen synthase kinase-3 beta (GSK3B, Homo sapiens, UniProt P49841)

Compound	read-out	mode	method	tested at	measurement	result
CN(C)c1ncnc(-c2ccc3nc(Nc4cc(CN5CCN(C(=O)CC(F)(F)F)CC5)ccn4)[nH]c3c2)c1Cl	cell-free assay		competition with immobilised ligand	1 µM	remaining binding	100%
CC(C)c1ccc(NC(=O)c2cccs2)c(-c2nc3ccccc3[nH]c2=O)c1	enzyme activity	inhibitor		1 µM	activity vs control	128%
N#CCCc1ccc2c(c1)-c1[nH]c3ccc([N+](=O)[O-])cc3c1CC(=O)N2	cell-free assay			0.5 µM	remaining signal	2.71%
O=c1cccc(C=Cc2ccc3c(c2)OCO3)o1	enzyme activity	inhibitor	ADP detection	100 µM	inhibition	26.1%
COc1cccc(CNC(=O)c2nc3scc(COCc4ccc(C(=O)O)cc4)c3c(=O)[nH]2)c1	cell-free assay		competition with immobilised ligand	1 µM	remaining binding	62.6%
COc1cc(Nc2cnc(C#N)c(O[C@H](C)CN(C)C)n2)ncc1-c1cnn(C)c1	enzyme activity	inhibitor	radiometric	1 µM	remaining activity	90%
CCCOc1ccc([C@H]2[C@H](C(=O)O)[C@@H](c3ccc4c(c3)OCO4)CN2CC(=O)Nc2c(CC)cccc2CC)cc1	cell-free assay		competition with immobilised ligand	1 µM	remaining binding	73%
O=C(O)c1cc(-c2ccc(F)cc2F)ccc1O	enzyme activity	inhibitor	ADP detection	100 µM	inhibition	38.6%
COc1cc(/C=C/C(=O)CC(=O)/C=C/c2ccc(O)c(OC)c2)ccc1O	enzyme activity	inhibitor		1 µM	activity vs control	105%
OCc1ccccn1	enzyme activity	inhibitor	ADP detection	100 µM	inhibition	4.4%
O=C1Nc2ccc(Cl)cc2C1=Cc1cc(Cl)c(O)c(Cl)c1	cell-free assay			0.5 µM	remaining signal	80.8%
CN1CCOC(c2ccccc2)c2ccccc2C1 (stereo not drawn)	enzyme activity	inhibitor	ADP detection	100 µM	inhibition	12.9%
COc1cc(Cl)c(C(=O)N[C@@H](CN[C@H]2CC[C@@H](N)CC2)Cc2ccc(C#N)cc2)cc1-c1ccc(CN[C@H](C)c2ccc(C)cc2)o1	enzyme activity	inhibitor		1 µM	remaining activity	101%
O=c1c2ccccc2[nH]c(=S)n1CCN1CCC(=C(c2ccc(F)cc2)c2ccc(F)cc2)CC1	enzyme activity	inhibitor		0.5 µM	remaining activity	112%
Cc1ccc(C(=O)NCc2ccsc2)cc1C#Cc1cn(C(C)C)c2ncnc(N)c12	enzyme activity	inhibitor		1 µM	activity vs control	102%
COc1ccc([C@H]2COc3c(ccc(O)c3OC)C2)c(OC)c1O	enzyme activity	inhibitor	ADP detection	100 µM	inhibition	15.7%
Cn1cc(Cl)c2c(Oc3c(F)cc(Nc4cc(Cl)nc(N)n4)cc3F)ccnc21	cell-free assay		competition with immobilised ligand	0.1 µM	remaining binding	90%
CNC(=O)c1cc(Oc2ccc(NC(=O)Nc3ccc(Cl)c(C(F)(F)F)c3)cc2)ccn1	cell-free assay			0.5 µM	remaining signal	101%

Compound	read-out	mode	method	tested at	measurement	result
Fc1ccc([C@@H]2CCNC[C@H]2COc2ccc3c(c2)OCO3)cc1	enzyme activity	inhibitor	ADP detection	100 µM	inhibition	0.9%
C[C@H](c1ccc(F)cc1)N(Cc1cccc(C(=O)O)c1)C(=O)c1cnc2ccccc2c1	cell-free assay		competition with immobilised ligand	1 µM	remaining binding	100%
Cc1cccc(C)c1NC(=O)c1ccccc1C(=O)O	enzyme activity	inhibitor	ADP detection	100 µM	inhibition	18.9%
Cc1cc(NC(=O)c2cccc3cc(-c4cccc5[nH]nc(N)c45)ccc23)ccc1F	enzyme activity	inhibitor		0.1 µM	activity vs control	85%
O=C(Nc1cnn(-c2csc(C(=O)NC3COC3)c2)c1)Nc1c(F)cccc1Cl	enzyme activity	inhibitor		5 µM	remaining activity	95.7%
Cn1sc(=O)n(Cc2ccccc2)c1=O	cell-free assay			0.5 µM	remaining signal	114%
O=C(O)c1cn(C2CC2)c2cc(N3CCNCC3)c(F)cc2c1=O	enzyme activity	inhibitor	ADP detection	100 µM	inhibition	18.7%
O=Nc1c(-c2c(O)[nH]c3ccccc23)[nH]c2ccccc12	cell-free assay			0.5 µM	remaining signal	27.3%
CCC(=O)N[C@H]1CC[C@@H](C(=O)N(C)c2ccc(-c3nc4ccccc4o3)cc2)C1	cell-free assay		competition with immobilised ligand	1 µM	remaining binding	81%
FC(F)(F)Oc1cccc(-c2cnc3ccc(-c4ccncc4)nn23)c1	enzyme activity	inhibitor	radiometric	1 µM	activity vs control	88%
O=C(Nc1cnn(-c2csc(C(=O)NC3COC3)c2)c1)Nc1ccccc1Cl	enzyme activity	inhibitor		5 µM	remaining activity	95%
Oc1cccc(-c2nc(N3CCOCC3)c3oc4ncccc4c3n2)c1	enzyme activity	inhibitor		10 µM	remaining activity	48%
O=C1NC(=O)c2cc(Nc3ccc(F)cc3)c(Nc3ccc(F)cc3)cc21	cell-free assay			0.5 µM	remaining signal	89.2%
CC(C)(C)c1nc2c(s1)c1nc(N)ncc1c1ccc(NS(=O)(=O)c3c(F)cccc3F)c(F)c12	enzyme activity	inhibitor	radiometric	1 µM	remaining activity	91%
C[C@@H](c1cccc(C#N)c1)n1cc(Cl)cc(C(N)=O)c1=N	cell-free assay		competition with immobilised ligand	1 µM	remaining binding	88%
FC(F)c1nc2ccccc2n1-c1nc(N2CCOCC2)nc(N2CCOCC2)n1	enzyme activity	inhibitor		10 µM	remaining activity	79%
CN1CCN(c2cnc3c(C4CCN(C(=O)c5ccc(OC(F)(F)F)cc5N)CC4)ncnc3c2)CC1	cell-free assay		competition with immobilised ligand	1 µM	remaining binding	100%
Nc1[nH]nc2nc3ccccc3nc12	enzyme activity	inhibitor		0.5 µM	remaining activity	99.7%
